Source: PubChem BioAssay
An excerpt weighted towards active compounds, which were near 4.1% of everything screened.
UBC13 polyUb = human UBC13 polyubiquitination inhibition; AID 485273; P61088; 0.47% of 330,000 active; inhibition, % at 20 µM; UBC13 polyubiquitin chain formation, TR-FRET; in the data active means inhibition above about 45%, passing the limit was not always enough
Mdm2-MdmX inh = inhibitors of human Mdm2/MdmX interaction; O15151+Q00987; SaOS-2 split-luciferase Mdm2/MdmX complementation, luminescence; inhibition, % at 8 µM; 3% of 330,000 active; AID 485346;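 active means inhibition of at least 50% at 8 µM in the primary screen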
Apaf-1 inh = blocks human Apaf-1 apoptosome activity; AID 489030; O14727; reconstituted apoptosome caspase-3 activity, DEVD-Rh110 fluorescence; inhibition, % at 20 µM; 0.71% of 330,000 active; active means inhibition of at least 40% at 20 µM;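 further: plate controls were DMSO wells for no effect and DEVD-CHO caspase inhibitor wells for full effect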
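Assay system – apoptosome proteins · Medium – Hepes buffer, pH 7.5 · Also added – cytochrome c with DEVD-Rh110 · Timing – 30 min compound preincubation, 50 min activation, room temperature · Detection – Rh110 fluorescence, excitation 480 nm, emission 540 nm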
UPR CHOP act = apoptotic UPR (CHOP) activation; CHO-CHOP luciferase reporter, luminescence; percent of tunicamycin response over DMSO baseline; activation, % at 10 µM; 0.34% of 330,000 active; AID 449763;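 active means at 10 µM dose, activation of 40% or more, normalized to positive control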;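 further: 100% = tunicamycin at 10 µg/mL and 0% = DMSO alone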
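Test system: CHO CHOP reporter cells. Input: 500 CHO-CHOP cells per well. Medium: F12 with 10% FBS. Technique: luciferase luminescence. Measure: percent activation relative to tunicamycin control. Dosing: 10 µM compound, 0.5% DMSO. Timing: 16-18 h cell attachment, then 6 h compound exposure, 37 °C.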
XBP1 UPR activ = activators of adaptive arm of unfolded protein response (XBP1) | 0.33% of 330,000 active | CHO-XBP1 luciferase reporter, IRE1-XBP1 UPR activation, luminescence; percent of tunicamycin response, DMSO as zero | activation, % at 20 µM | AID 463104;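 active means versus positive control, 20 µM dose yields 30% or more activation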;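 further: 100% = tunicamycin at 10 µg/mL and 0% = DMSO only wells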
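Material: CHO cell line with stable XBP1 luciferase reporter; schedule: 16-18 h cell attachment at 37 °C, then 6 h compound exposure; signal: glow luminescence from Steady-Glo reagent; medium: serum-containing F12 medium, 10% FBS; benchmarks: tunicamycin 10 µg/mL and vehicle-only wells; read-out: percent activation relative to tunicamycin reference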
Apaf-1 inh conf = confirmation of Apaf-1 inhibitors; inhibition, % at 20 µM; shares compounds with Apaf-1 inh; reconstituted apoptosome, caspase-3 DEVD-Rh110 fluorescence; 25% of 1,800 active;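 active means mean inhibition of at least 40% at 20 µM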;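 further: plate controls were DMSO wells for no effect and DEVD-CHO caspase inhibitor control wells for full effect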
Rh110 quench = Rh110 signal interference in Apaf-1 inhibitor counter-screen | shares compounds with Apaf-1 inh | Rh110 fluorescence interference, quenched caspase reaction | activation (fluorescence interference), % at 20 µM | 1,800 tested, under 10 active | AID 504615;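 active means signal rise of 40% or more at 20 µM, treated as a fluorescence artifact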
Apaf1 inh interf = Apaf-1 inhibitor counter-screen fluorescence artifact; shares compounds with Apaf-1 inh; fluorescence interference counterscreen, Apaf-1 assay format; IC50, µM; 460 tested, under 10 active; AID 588538; call rule not given here
* = called active by the depositor; · = no result shown.

SMILES	UBC13 polyUb	Mdm2-MdmX inh	Apaf-1 inh	UPR CHOP act	XBP1 UPR activ	Apaf-1 inh conf	Rh110 quench	others
C[C@@H]1CN([C@@H](C)CO)C(=O)c2cc(NC(=O)CCC(F)(F)F)ccc2O[C@H]1CN(C)Cc1ccc(Cl)c(Cl)c1	11	47	33	0	-3	·	·
N/C(=N\OC(=O)c1cccc(F)c1)c1ccccc1	-9	-25	15	0	-1	·	·
Cc1ccc(O)c(N/C=C/C(=O)c2ccc(F)cc2)c1	-1	-20	18	12	3	·	·
CCOC(=O)C(=NC1CCS(=O)(=O)C1)NNc1ccccc1Cl (stereo unspecified)	42	17	-17	-1	-1	·	·
COCCn1c(N)c(C#N)c2nc3ccccc3nc21	-3	16	52*	0	4	15	5
CC1=NN(c2ccc(C(=O)O)cc2)C(=O)/C1=C\c1ccc(OC(=O)c2cccs2)cc1	-55	-21	75*	0	1	13	3
CCc1c(C(C)=O)oc2ccc3c(C)cc(=O)oc3c12	10	10	-5	1	3	·	·
C=CCn1c(SCc2c(C)noc2C)nc2cc(C(=O)O)ccc2c1=O	5	22	-1	0	0	·	·
CC1(C)CC(=O)C=C(NCCN2CCN(C(=S)NC3CCCCC3)CC2)C1	6	-8	-9	2	3	·	·
O=C(Nc1cccnc1Cl)c1cccs1	3	17	1	2	3	·	·
COc1ccccc1NC(=S)NCc1ccc2c(c1)OCO2	4	-3	6	1	-1	·	·
Oc1ccc(NCc2ccccc2OCc2ccccc2)cc1	5	32	90*	4	-1	18	6
CC(C)C[C@H](NC(=O)N1CCn2c1nc1ccccc12)C(=O)N[C@H](Cc1ccccc1)C(=O)O	-3	-2	1	2	-2	·	·
Cc1ccc(Nc2nc(N/N=C/c3c[nH]c4ccccc34)nc(N3CCOCC3)n2)cc1	23	35	7	32	29	·	·
CCCN(CC1CC1)c1nc(N)c2c(N)nc(OC)cc2c1C#N	-3	34	93*	-2	10	6	1
c1ccc(-c2cn3nc4c(nc3n2)CCCC4)cc1	-20	35	57*	-8	-11	27	4
CCOC(=O)C1=C(C)Nc2nc3ccccc3n2C1c1ccc(O)cc1 (stereo unspecified)	-6	25	-10	3	2	·	·
CN1CCN(C(=O)C2=C[C@H](c3ccccc3)C[C@H](OCc3ccc(CO)cc3)O2)CC1	-4	24	0	0	-1	·	·
O=C(Nc1cccc(S(=O)(=O)N2CCCCCC2)c1)C1CCC1	2	7	2	0	-2	·	·
Cc1[nH]n(-c2ccccc2)c(=O)c1/C=N/NC(=O)c1ccc(O)cc1O	-33	-18	73*	2	-1	84*	9	Apaf1 inh interf=>100
Cc1cc2cc(CNC(=O)NC3CCCCC3)ccc2n1C	7	-6	51*	1	-1	16	11
Nc1nonc1-n1nnc(C(=O)N/N=C/c2ccccc2)c1CN1CCc2ccccc21	-12	8	19	0	-5	·	·
CCC(C)Sc1ccc(-c2nc3ccc(C)cn3c2NC2CCCCC2)cc1 (stereo unspecified)	29	34	41*	4	15	8	7
O=C(NCCc1ccc2c(c1)OCCO2)c1ccc(F)cc1	9	3	0	1	0	·	·
N#CCCN(C(=O)COC(=O)CNC(=O)C12CC3CC(CC(C3)C1)C2)c1ccccc1	-1	5	37	1	0	·	·
SMILES	UBC13 polyUb	Mdm2-MdmX inh	Apaf-1 inh	UPR CHOP act	XBP1 UPR activ	Apaf-1 inh conf	Rh110 quench	others
O=C(N/N=C/c1cccc(O)c1)c1cc(-c2ccc3c(c2)OCO3)n[nH]1	-19	15	14	1	8	·	·
COc1ccc(NC(=O)c2cc(S(=O)(=O)N3CCc4ccccc43)cn2C)cc1	-3	29	8	0	0	·	·
Nc1ccc(Oc2ncccn2)cc1	-7	26	44*	0	-1	52*	8	Apaf1 inh interf=>100
Clc1ccc(/C=N/Nc2ncnc3ccccc23)cc1Cl	-10	-56	43*	1	7	33	14
CCOC(=O)C1Nc2ccccc2C2C(O)C(O)CC12 (stereo unspecified)	-27	10	66*	2	2	18	-7
Oc1cccc2c(NC(=S)Nc3ccc(OC(F)F)cc3)cccc12	-8	32	65*	0	2	18	10
CCCCSc1nc2sc3c(c2c(=O)[nH]1)CC(C)(CC)OC3 (stereo unspecified)	-4	8	10	6	2	·	·
Cc1[nH]n(-c2ccccc2)c(=O)c1/C=N/NC(=O)c1cccc(F)c1	-1	41	62*	7	1	67*	0	Apaf1 inh interf=>100
COc1ccc(Cn2c(N)c(C#N)c3nc4ccccc4nc32)cc1	-19	34	50*	0	5	12	0
NC(=S)Nc1cccc2cnccc12	0	21	-7	5	0	·	·
O=C1Cc2cc(S(=O)(=O)N3CCNCC3)ccc2N1	-4	17	40*	-1	-1	10	6
COc1ccc(-n2nc3ccc(N)cc3n2)cc1Cl	-9	-1	95*	4	3	55*	9	Apaf1 inh interf=>100
CC(=O)c1cc(O)c2ccccc2c1O	-41	12	58*	1	-4	11	3
CCN(CC(=O)Nc1ccc(NC(C)=O)cc1)C(=O)c1ccccc1Sc1ccccc1C#N	35	-6	56*	12	-2	37	6
COc1ccc(C(=O)NC(=S)N2CCOCC2)cc1[N+](=O)[O-]	1	8	3	0	-6	·	·
Cc1ccc(-n2nc3ccc(N)cc3n2)c(C)c1	-1	-21	68*	1	-1	32	14
CN(C(=O)CSc1nc2ccccc2c(=O)n1-c1ccc(F)cc1F)C1CCS(=O)(=O)C1 (stereo unspecified)	-3	15	17	1	2	·	·
COc1cc(S(=O)(=O)NCC2CCCO2)ccc1Br (stereo unspecified)	3	6	-11	-2	-2	·	·
CN1CCN(c2ccc(S(=O)(=O)N3CCCCC3)cc2NC(=O)/C=C/c2ccc(Cl)c([N+](=O)[O-])c2)CC1	18	45	51*	16	3	15	13
